According to ChEMBL document CHEMBL1129493 (J Med Chem, 1996):
In brackets after ≈: the same amount, converted by molar mass.

Tests used:
Candida albicans = experiment: Minimum inhibitory concentration evaluated against Candida albicans; assay type: functional
Dihydrofolate reductase [1] = target: T1, Dihydrofolate reductase (Candida albicans, UniProt P22906); experiment: Inhibition of Dihydrofolate reductase enzyme from Candida albicans
T1 sequence (P22906 whole entry): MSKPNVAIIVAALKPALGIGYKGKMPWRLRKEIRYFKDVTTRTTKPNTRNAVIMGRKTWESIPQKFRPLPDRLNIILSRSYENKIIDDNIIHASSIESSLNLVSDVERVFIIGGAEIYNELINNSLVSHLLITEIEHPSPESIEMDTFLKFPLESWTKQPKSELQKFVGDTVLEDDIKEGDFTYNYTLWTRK

Dihydrofolate reductase [2] = target: T2, Dihydrofolate reductase (Homo sapiens, UniProt P00374); experiment: Inhibition of human recombinant Dihydrofolate reductase enzyme
T2 sequence (P00374 whole entry): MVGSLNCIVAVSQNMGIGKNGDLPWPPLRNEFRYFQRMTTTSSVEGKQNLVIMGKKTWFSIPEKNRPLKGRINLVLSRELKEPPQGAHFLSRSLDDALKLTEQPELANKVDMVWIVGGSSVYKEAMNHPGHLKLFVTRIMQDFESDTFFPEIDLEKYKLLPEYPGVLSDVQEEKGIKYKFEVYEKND

HCT-8 [3] = experiment: Activity was evaluated against HCT-8 tumor cells; assay type: functional, cell-based; conditions: Homo sapiens
How it was run: (§1)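 Cytotoxicity was read by MTT dye reduction for suspension cultures or sulforhodamine B for monolayer cultures. For reversal of multidrug resistance, reserpine was added as reversing agent ([…] as printed).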

A549 = experiment: Cytotoxic activity evaluated against A549 tumor cells; conditions: Homo sapiens
[4] = Cytotoxic activity was evaluated against Daoy tumor cells; assay type: functional, cell-based; conditions: Homo sapiens; how it was run: as §1
D54 cell line = experiment: Cytotoxic Activity was evaluated against D54 tumor cells; assay type: functional, cell-based; conditions: Homo sapiens; how it was run: as §1
NCI-H460 = experiment: Cytotoxic Activity was evaluated against H460 tumor cells; assay type: functional, cell-based; conditions: Homo sapiens; how it was run: as §1
HCT-8 [5] = experiment: Cytotoxic Activity was evaluated against HCT-8 tumor cells; assay type: functional, cell-based; conditions: Homo sapiens; how it was run: as §1
[6] = Cytotoxic activity was evaluated against L tumor cells; assay type: functional, cell-based; conditions: Mus musculus; how it was run: as §1
Mus musculus [7] = experiment: Effect on life span of mice with intracranially implanted P388 Leukemic cells; assay type: functional
How it was run: (§2)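 CDF-1 female mice (18–20 g, 5 or 8/group); P388 leukemia, maintained by in vivo serial passage, implanted intracranially at 1 × 10^5 cells. Treatment started 24 h later; test agents suspended in 0.5% carboxymethyl cellulose plus 1% Tween 80, given sc or ip qd × 10. Read-out was percent increase in life span versus controls.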

Mus musculus [8] = experiment: Effect on life span of mice with intraperitoneally implanted P388 Leukemic cells; assay type: functional
How it was run: (§3)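 CDF-1 female mice (18–20 g, 5 or 8/group); P388 or P388/ADR cells implanted ip at 1 × 10^6 cells. Dosing began 24 h later; agents suspended in 0.5% carboxymethyl cellulose plus 1% Tween 80, given sc or ip qd × 10. Read-out was percent increase in life span.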

Mus musculus [9] = experiment: Effect on life span of mice with intraperitoneally implanted P388/ADR Leukemic cells; assay type: functional; how it was run: as §3
Mus musculus [10] = organism: Mus musculus; experiment: Effect on Pneumocystis carinii pneumonia in SCID mice in presence of leucovorin; assay type: functional
How it was run: (§4)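 SCID mice (10-11/group) were dosed prophylactically once daily from day 1 postinfection, 42 doses. Test drug in D5W was given ip, then leucovorin 12 mg/kg sc 30 min later. Trimethoprim 50 mg/kg plus sulfamethoxazole 250 mg/kg was given orally, and controls received D5W ip and sc. Lung impression smears were taken 24 h after the last dose and stained by immunofluorescence. Infection was scored 0-4 semilogarithmically, reported as mean ± SEM and as infected/total mice.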

Mus musculus [11] = organism: Mus musculus; experiment: Number of mice infected to that of total number of mice ([…]/[…]); assay type: functional, organism-based
P388 [12] = experiment: Cytotoxic activity was evaluated against P388D1 tumor cells; assay type: functional, cell-based; conditions: Mus musculus; how it was run: as §1
U373 MG = experiment: Cytotoxic activity was evaluated against U373MG tumor cells; assay type: functional, cell-based, U-373MG ATCC; conditions: Homo sapiens; how it was run: as §1
U-87 MG = experiment: Cytotoxic activity was evaluated against U87MG tumor cells; assay type: functional, cell-based, U-87MG ATCC; conditions: Homo sapiens; how it was run: as §1
Vero = experiment: Cytotoxic Activity was evaluated against Vero tumor cells; assay type: functional, cell-based; conditions: Chlorocebus sabaeus; how it was run: as §1
143B = experiment: Cytotoxic Activity was evaluated against 143B (TK-) tumor cells; assay type: functional, cell-based; conditions: Homo sapiens; how it was run: as §1
[13] = Relative concentration of compound in brain compared to concentration in plasma (0.4 ug/mL) at the time of tissue collection from mice; relative concentration; assay type: ADME, organism-based; conditions: mouse, read-out: Activity
Mus musculus [14] = experiment: Effect on life span of mice with intracranially implanted P388 Leukemic cells at 10 mg/kg by subcutaneous injection; assay type: functional; how it was run: as §2
Mus musculus [15] = experiment: Effect on life span of mice with intraperitoneally implanted P388 Leukemic cells at 10 mg/kg by subcutaneous injection; assay type: functional; how it was run: as §3
Mus musculus [16] = experiment: Effect on life span of mice with intraperitoneally implanted P388/ADR Leukemic cells at 10 mg/kg by subcutaneous injection; assay type: functional; how it was run: as §3
Mus musculus [17] = organism: Mus musculus; experiment: Effect on Pneumocystis carinii pneumonia in SCID mice in the presence of leucovorin; assay type: functional; how it was run: as §4
Mus musculus [18] = organism: Mus musculus; experiment: Number of mice infected to that of total number of mice (2/11); assay type: functional, organism-based
Mus musculus [19] = organism: Mus musculus; experiment: Effect on Candida albicans nephritis and Meningitis in Immunosuppressed Mice brain; assay type: functional
How it was run: (§5)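 Immunosuppressed CD-1 female mice (10/group) given cyclophosphamide ip, 160 and 40 mg/kg on days -4 and -1; C. albicans 5 × 10^4 cfu/mouse iv via lateral tail vein. Sc dosing of 20 or 50 mg/kg in sesame oil at 3, 7, 24, 30 h post-inoculation; sulfamethoxazole 200 mg/kg ip in D5W given 1 h before each dose. Kidney and brain cultured at 48 h; log cfu/g tissue.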

Mus musculus [20] = organism: Mus musculus; experiment: Effect on Candida albicans nephritis and Meningitis in Immunosuppressed Mice brain in the presence of SMX; assay type: functional
How it was run: (§6)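 Immunosuppressed CD-1 female mice (10/group; cyclophosphamide 160 and 40 mg/kg ip on days -4 and -1) inoculated iv via lateral tail vein with 5 × 10^4 cfu C. albicans. Compound sc in 0.1 mL sesame oil (20 or 50 mg/kg) at 3, 7, 24, 30 h; sulfamethoxazole 200 mg/kg ip in D5W 1 h before each dose. Kidney and brain cultured at 48 h; log cfu/g tissue, duplicate or single experiments.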

Mus musculus [21] = organism: Mus musculus; experiment: Effect on Candida albicans nephritis and Meningitis in Immunosuppressed Mice kidney; assay type: functional; how it was run: as §5
Mus musculus [22] = organism: Mus musculus; experiment: Effect on Candida albicans nephritis and Meningitis in Immunosuppressed Mice kidney in the presence of SMX; assay type: functional; how it was run: as §6
KB [23] = experiment: Cytotoxic activity was evaluated against KBV-1 cells in presence of reserpine; assay type: functional, Homo sapiens; how it was run: as §1
KB [24] = experiment: Cytotoxic activity was evaluated against KBV-1 cells; assay type: functional, Homo sapiens; how it was run: as §1
MCF7 [25] = experiment: Cytotoxic activity was evaluated against MCF-7/ADR cells; assay type: functional, Homo sapiens; how it was run: as §1
MCF7 [26] = experiment: Cytotoxic activity was evaluated against MCF-7/ADR+Reserpine cells; assay type: functional, Homo sapiens; how it was run: as §1
MCF7 [27] = experiment: Cytotoxic Activity was evaluated against MCF-7 cells; assay type: functional, Homo sapiens; how it was run: as §1
KB 3-1 = experiment: Cytotoxic activity was evaluated against KB3-1 cells; assay type: functional, Homo sapiens; how it was run: as §1
P388 [28] = experiment: Cytotoxic activity was evaluated against P388D1/ADR cells; assay type: functional, Mus musculus; how it was run: as §1
P388 [29] = experiment: Cytotoxic Activity was evaluated against P388D1 cells; assay type: functional, Mus musculus; how it was run: as §1
P388 [30] = experiment: Cytotoxic activity was evaluated against P388/ADR + reserpine cells; assay type: functional, Mus musculus; how it was run: as §1

| SMILES | MIC (Candida albicans) | Ki (Dihydrofolate reductase [1]) | Ki (Dihydrofolate reductase [2]) | IC50 (HCT-8 [3]) | IC50 (A549) | IC50 [4] | IC50 [6] | Increase in life-span (Mus musculus [8]) | IC50 (P388 [12]) | IC50 (U-87 MG) | other results |
| --- | --- | --- | --- | --- | --- | --- | --- | --- | --- | --- | --- |
| Cn1ccc2c3c(N)nc(N)nc3ccc21 | 1.6 µg/mL (≈ 7.5 µM) | 25 nM | 0.23 nM | 580 nM | – | – | – | – | – | – | – |
| COc1ccc(OC)c(Cc2cnc3nc(N)nc(N)c3c2C)c1 [PIRITREXIM] | > 10 µg/mL | 1.9 nM | 0.025 nM | – | 24 nM | 70 nM | 76 nM | 40% | 21 nM | 48 nM | IC50 (D54 cell line): 230 nM; IC50 (NCI-H460): 260 nM; IC50 (HCT-8 [5]): 68 nM; Increase in life-span (Mus musculus [7]): 0%; Increase in life-span (Mus musculus [9]): -5%; Infection score (Mus musculus [10]): 3.27; No. of mice infected /total (Mus musculus [11]): Number of mice infected to that of total number of mice ([…]/[…]); IC50 (U373 MG): 55 nM; IC50 (Vero): 30 nM |
| CCC(CC)n1c(C)cc2c3c(N)nc(N)nc3ccc21 | 0.025 µg/mL (≈ 0.0882 µM) | 0.03 nM | 0.0003 nM | 0.74 nM | 0.4 nM | 2.3 nM | 0.6 nM | – | 0.12 nM | 2.1 nM | IC50 (143B): 0.8 nM; Kp [13]: 10; IC50 (D54 cell line): 4.6 nM; IC50 (NCI-H460): 0.5 nM; Increase in life-span (Mus musculus [14]): 50%; Increase in life-span (Mus musculus [15]): 80%; Increase in life-span (Mus musculus [16]): 20%; Infection score (Mus musculus [17]): 0.18; No. of mice infected /total (Mus musculus [18]): Number of mice infected to that of total number of mice (2/[…]); Log cfu/g of tissue (Mus musculus [19]): 3.6; Log cfu/g of tissue (Mus musculus [20]): 3.4; Log cfu/g of tissue (Mus musculus [21]): 3.4; Log cfu/g of tissue (Mus musculus [22]): 2.5; IC50 (U373 MG): 2.3 nM; IC50 (Vero): 1 nM |
| COc1cccc2c1C(=O)c1c(O)c3c(c(O)c1C2=O)C[C@@](O)(C(=O)CO)C[C@@H]3O[C@H]1C[C@H](N)[C@H](O)[C@H](C)O1 [DOXORUBICIN] | – | – | – | – | – | – | – | 130% | – | – | Relative IC50 (KB [23]): 1.6; Relative IC50 (KB [24]): 61; Relative IC50 (MCF7 [25]): 200; Relative IC50 (MCF7 [26]): 1.5; Relative IC50 (MCF7 [27]): 1; Relative IC50 (KB 3-1): 1; Increase in life-span (Mus musculus [9]): 30%; Relative IC50 (P388 [28]): 28 nM; Relative IC50 (P388 [29]): 1; Relative IC50 (P388 [30]): 3.7 nM |
| CCCc1cc2c3c(N)nc(N)nc3ccc2n1C(CC)CC | > 0.1 µg/mL | < 0.11 nM | 0.0004 nM | 4.4 nM | – | – | – | – | – | – | – |
| Nc1nc(N)c2c(ccc3[nH]ccc32)n1 | 0.8 µg/mL (≈ 4.02 µM) | 23 nM | 1 nM | 1450 nM | – | – | – | – | – | – | – |
| CCC(CC)n1ccc2c3c(N)nc(N)nc3ccc21 | 0.001 µg/mL (≈ 0.00371 µM) | 0.22 nM | 0.0045 nM | 6 nM | 10 nM | 80 nM | 2.2 nM | 80% | 4.5 nM | 8 nM | Kp [13]: 10; Increase in life-span (Mus musculus [7]): 55%; Log cfu/g of tissue (Mus musculus [21]): 6 |
